Broadly, the Inhibition is how much of the control response was suppressed. Low values mean a response near the control, high ones a response far below the control.

Chain of Creatine kinase M-type (Oryctolagus cuniculus) (P00563 whole entry, looked up): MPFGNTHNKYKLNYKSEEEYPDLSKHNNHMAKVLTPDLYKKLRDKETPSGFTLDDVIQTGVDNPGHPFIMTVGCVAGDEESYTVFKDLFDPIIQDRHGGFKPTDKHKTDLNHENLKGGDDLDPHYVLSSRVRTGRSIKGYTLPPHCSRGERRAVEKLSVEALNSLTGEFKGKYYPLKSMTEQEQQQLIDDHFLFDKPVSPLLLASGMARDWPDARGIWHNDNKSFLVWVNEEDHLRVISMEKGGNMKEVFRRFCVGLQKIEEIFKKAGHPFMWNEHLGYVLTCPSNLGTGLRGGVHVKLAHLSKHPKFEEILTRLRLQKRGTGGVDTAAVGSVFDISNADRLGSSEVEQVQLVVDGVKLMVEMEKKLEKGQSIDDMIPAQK

Test system in one assay: not listed separately
Kind of assay: In vivo blood glucose was determined in obese, hyperglycemic, hyperinsulinemic, insulin-resistant […] after a dose of 500 mg/kg for 4 days. The class given is functional, Mus musculus. The method, boiled down: (§1)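 KKAy mice (KK female × Ay male cross) allocated to treatment or control groups (n = 6) after pretest glucose. Compound given in food, equivalent to 500 mg/kg per day for 4 days. Nonfasting blood drawn from the retroorbital sinus; glucose measured by autoanalyzer. Result expressed as treated/control glucose ratio (T/C). Wilcoxon rank sum test applied when T/C < 0.80.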
The compound `N=C(N)NCCC(=O)O` [OMPENACLID] yielded an MISS T/C of 0.52.

Test system in another assay: not listed separately
The assay can be described thus: In vivo blood glucose was determined in obese, hyperglycemic, hyperinsulinemic, insulin-resistant KKAy mice after a dose of 500 mg/kg for 4 days. Type of assay: functional, Mus musculus. The method, boiled down: as §1
Consider `N=C(N)NCCP(=O)(O)O`, for which the “MISS T/C” value was 0.81. Consider `Cl.N=C(N)CSCC(=O)O`, for which the “MISS T/C” value was determined as 0.92. As for `CCc1cc(O)nc(NCCC(=O)O)n1`, the “MISS T/C” value stood at 0.96.

For the compound `N=C(N)NOCC(=O)O`, the “MISS T/C” value stood at 0.83. With `N=C(N)NCC(S)C(=O)O` (stereo unspecified), the “MISS T/C” value came to 0.83. `Cl.N=C(N)CCCC(=O)O`: the “MISS T/C” value is 0.93. Take `CCCCCCN=C(N)NCCC(=O)O`: the “MISS T/C” value stood at 0.85. As for `N=C(N)c1cccn1CCC(=O)O`, the “MISS T/C” value turned out to be 0.93. Regarding `N=C(N)NCC(=O)O` [GUANIDINO ACETATE], the MISS T/C stood at 0.62. With `CC(CN=C(N)N)C(=O)O` (stereo unspecified), the “MISS T/C” value is on record as 0.86.

On to `COC(=O)NC(=N)NCCC(=O)O`, for which the “MISS T/C” value was 0.88. Consider `Cl.NC(=O)CCN=C(N)N`, for which the “MISS T/C” value is on record as 0.96. Regarding `O=C(O)CCNc1nc2ccccc2s1`, the “MISS T/C” value was found to be 0.87. As for `O=C(O)CCNC1=NCCS1`, the “MISS T/C” value stood at 0.85. With `Cl.N=C(N)S/C=C\C(=O)O`, the “MISS T/C” value amounted to 0.95. Take `N=C(N)c1ccc(CC(=O)O)[nH]1`: the “MISS T/C” value is reported as 1.1. Regarding `N/C(S)=N/CCC(=O)O`, the “MISS T/C” value came out at 0.99. Regarding `Cl.Cl.N/C(=N\CCC(=O)O)c1ccccc1N`, the “MISS T/C” value was 0.92. Turning to `Cl.N=C(N)NC/C(=N/O)C(=O)O`, the “MISS T/C” value came out at 0.97. On the same count and under the same terms, the value for `O=C(O)Cc1c[nH]cn1` [IMIDAZOLE ACETIC ACID] was 0.68; that for `CC(CC(=O)O)N=C(N)N` (stereo unspecified) was 0.77. For the compound `CCCCCC(CC(=O)O)N=C(N)N` (stereo unspecified), the “MISS T/C” value is listed as 0.88. `N=C(N)NC(CC(=O)O)c1ccccc1` (stereo unspecified): the “MISS T/C” value stood at 0.95.

In the case of `CC(=N)NCCC(=O)O`, the “MISS T/C” value worked out at 0.77. Consider `NC(=O)NCCC(=O)O`, for which the “MISS T/C” value is recorded as 1.06. In turn, `N=C(N)SCCC(=O)O` returned an MISS T/C of 0.53. Regarding `N=C(N)N[C@H]1CCCC[C@H]1C(=O)O`, the “MISS T/C” value stood at 0.92. `CN(CCC(=O)O)C(=N)N`: the “MISS T/C” value was 1.02.

Regarding `N[C@@H](Cc1c[nH]cn1)C(=O)O` [HISTIDINE], the “MISS T/C” value came out at 0.8. Turning to `N=C(N)NCC(Cc1ccccc1)C(=O)O` (stereo unspecified), the “MISS T/C” value turned out to be 0.93.

On to `N=C(N)NCCCC(=O)O`, for which the “MISS T/C” value worked out at 0.8. With `N=C(N)N[C@H]1CCC[C@H]1C(=O)O`, the “MISS T/C” value was 0.97. On the same count and under the same terms, the result for `O=C(O)CCn1cccn1` reads 1.11; that for `Cl.N=C(N)SCCCC(=O)O`, 0.87. As for `CCOC(=O)CCN=C(N)N.Cl`, the “MISS T/C” value stood at 0.87. Regarding `CN(C)C(=N)SCCC(=O)O.Cl`, the “MISS T/C” value turned out to be 1.08. Consider `CNC(CN=C(N)N)C(=O)O.Cl.Cl` (stereo unspecified), for which the “MISS T/C” value came out at 0.96. Consider `N=C(N)Nc1ccc(C(=O)O)cc1` [4-GUANIDINO-BENZOIC ACID], for which the “MISS T/C” value is reported as 0.8. Regarding `N=C(N)N1CCCC(C(=O)O)C1` (stereo unspecified), the “MISS T/C” value is 1. Turning to `O=C(O)CCNC1=NCCN1`, the “MISS T/C” value is reported as 0.97.

Turning to `N=C(N)NCCc1c[nH]c(S)n1`, the “MISS T/C” value was determined as 0.8.

Turning to `Cl.N=C(N)NCCC(=O)NO`, the “MISS T/C” value is on record as 1.05.

The compound `N=C(N)NNCC(=O)O` came in with an MISS T/C of 0.61.

In turn, `O=C(O)CCNc1ccccn1` yielded an MISS T/C of 0.2. The same measure, in the same setting: the result for `Cl.N=C(N)SCC(=O)O` reads 0.86; that for `C/N=C(\N)SCCC(=O)O.Cl`, 0.59.

`N=C(N)N[C@H]1CCCC[C@@H]1C(=O)O`: the “MISS T/C” value is reported as 0.93. Turning to `C/N=C(\N)NCCC(=O)O`, the “MISS T/C” value is given as 1.02. In the case of `O=C(O)CCn1ccnc1`, the “MISS T/C” value is 0.81. In the case of `C/N=C(\NC)SCCC(=O)O.Cl`, the “MISS T/C” value was determined as 1.06.

In the case of `Nc1ccc[n+](CC(=O)O)c1.[Cl-]`, the “MISS T/C” value stood at 0.94. With `Nc1ncnc2c1cnn2CCC(=O)O`, the “MISS T/C” value is on record as 1.27. Same read-out and setting: the value for `Nc1ncnc2nn(CCC(=O)O)cc12` was 1.08; that for `N=C(N)NCCc1nnn[nH]1` was 0.94; that for `N=C(N)S/C=C\C(=O)O` [ZAPA] was 0.68. As to `NC(N)=NC[C@H](N)C(=O)O`, the MISS T/C was 0.35. With `Cl.NC(N)=NC[C@@H](N)C(=O)O`, the “MISS T/C” value was 0.92. On to `N#CN/C(N)=N\CCC(=O)O`, for which the “MISS T/C” value was found to be 0.92. On to `O=C(O)CCNc1[nH]cnc2ncnc1-2`, for which the “MISS T/C” value is 0.85.

With `N/C(=N/CCC(=O)O)N[N+](=O)[O-]`, the “MISS T/C” value amounted to 0.84. As for `O=C(O)CCNc1nccs1`, the “MISS T/C” value was 0.99. Same read-out and setting: the result for `O=C(O)CCNc1ncccn1` reads 1.01; that for `N=C(N)NCCS(=O)(=O)O`, 0.91. Same read-out and setting: the value for `N=C(N)N[C@H]1CCC[C@@H]1C(=O)O` was 0.9. Regarding `N=C(N)NCC(O)C(=O)O` (stereo unspecified), the “MISS T/C” value worked out at 1.1.

With `CSC(=N)NCCC(=O)O`, the “MISS T/C” value is listed as 1.1. As for `O=C(O)CCNc1nc2ccccc2[nH]1`, the “MISS T/C” value worked out at 0.95.

In the case of `CC(=O)NC(=N)NCCC(=O)O`, the “MISS T/C” value is reported as 0.88. Turning to `Nc1cccc[n+]1CCC(=O)[O-]`, the “MISS T/C” value is given as 1.07. In the case of `N=C(N)NCCC[C@H](N)C(=O)O` [ARGININE], the “MISS T/C” value came to 1.02. Regarding `Nc1cccc(CC(=O)O)n1`, the “MISS T/C” value was found to be 1.08. As to `CCCCCC(CN=C(N)N)C(=O)O` (stereo unspecified), the “MISS T/C” value is on record as 0.79.

`N=C(N)c1ccccc1NCCC(=O)O`: the “MISS T/C” value came to 0.73. For the compound `N=C(N)N1CCCCC1CC(=O)O` (stereo unspecified), the “MISS T/C” value is 0.91.

A further assay has as its system A10. Kind of assay: (§2) In vitro [14C]- creatine uptake (1 mM) was determined in rat A10 smooth muscle cells at a concentration of (1 mM). The class given is functional. The method, boiled down: (§3)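 Rat A10 smooth muscle cells grown in DMEM with 10% FBS and used in log-phase growth. Cells washed, then incubated at 37 °C in Hanks buffer (pH 7.4, 10 mM Hepes, 20 mM glucose, 0.2% fatty-acid-free BSA) with [14C]creatine (1 mM) plus test compound (1 mM) for 30–120 min. Ice-cold washes, NaOH lysis, scintillation counting. Uptake normalised to medium specific activity and extract protein; reported as % inhibition.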
Turning to `N=C(N)NCCC(=O)O` [OMPENACLID], the Inhibition is 97%.

The species entered for the next assay is Rattus norvegicus. The assay is described as §2. The class given is functional. The gist of the method: as §3
As for `N=C(N)NNCC(=O)O`, the Inhibition turned out to be 36%.

The next assay concerns the target Creatine kinase M-type (Oryctolagus cuniculus) (UniProt P00563). Kind of assay: In vitro kinase activity (phosphorylation) of creatine kinase was determined.
`CN(CC(=O)O)C(=N)N` [CREATINE] displayed an Activity of 100.

For the compound `N=C(N)NCCC(=O)O` [OMPENACLID], the Activity was found to be 5. On to `N=C(N)NNCC(=O)O`, for which the Activity stood at 0.5.

A further assay has as its target Sodium- and chloride-dependent creatine transporter 1 (Rattus norvegicus) (UniProt P28570). Kind of assay: In vitro [14C]- creatine uptake (1 mM) was determined in rat A10 smooth muscle cells at a concentration of (1 mM).
`CN(CC(=O)O)C(=N)N` [CREATINE] registered an Inhibition of 92%.
